ChEMBL document CHEMBL4130483, “Leishmanicidal and cytotoxic activity of hederagenin-bistriazolyl derivatives” (Eur J Med Chem, 2017)
Calls of active or inactive are those of the source.

What was measured:
SW-1736 = assay: Cytotoxicity against human SW1736 cells assessed as reduction in cell viability incubated fro 96 hrs by SRB assay; assay type: functional, cell-based; details: SW-1736, 96 h
Procedure, shortened: (§1)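 Sulforhodamine B photometric assay after 96 h treatment. Monolayers were grown in RPMI 1640 with L-glutamine, 10% heat-inactivated FBS and penicillin/streptomycin at 37 °C in humidified 5% CO2. Cut-off was 30 μM, or 60 μM for the parent. EC50 was averaged from at least three independent experiments, each in four replicates. Betulinic acid was the positive standard.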

[1] = Ratio of selectivity index of test compound to potassium antimonyl tartrate by measuring ratio of CC50 for dog DH82 cells to IC50 for antileishmanial activity against Leishmania infantum MHOM/BR/70/BH46 intracellular amastigotes infected in canine DH82 cells; assay type: toxicity, cell-based
Leishmania infantum [2] = assay: Antileishmanial activity against Leishmania infantum MHOM/BR/70/BH46 intracellular amastigotes infected in canine DH82 cells assessed as as inhibition of cell growth at 1000 uM incubated for 48 hrs by ELISA method; assay type: functional; details: MHOM/BR/70/BH46, DH82, 48 h, read-out: GI
[3] = Cytotoxicity in human HepG2 cells assessed as reduction in cell viability incubated for 48 hrs by MTT assay; assay type: cell-based
Procedure, shortened: (§2)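 MTT colorimetric assay with microscopic monitoring. CC50 is the concentration cytotoxic to 50% of BGM or HepG2 cells. Potassium antimonyl tartrate trihydrate was the positive control.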

HT-29 [4] = assay: Cytotoxicity against human HT-29 cells assessed as reduction in cell viability incubated fro 96 hrs by SRB assay; assay type: functional, cell-based; details: HT-29, 96 h; procedure, shortened: as §1
[5] = Selectivity index, ratio of CC50 for dog DH82 cells to IC50 for antileishmanial activity against Leishmania infantum MHOM/BR/70/BH46 intracellular amastigotes infected in canine DH82 cells; assay type: toxicity, cell-based; details: read-out: Ratio CC50/IC50
Procedure, shortened: (§3)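 SI = CC50 in DH82 macrophages (MTT) divided by IC50 against intracellular L. infantum BH46 amastigotes.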

A2780 [6] = assay: Cytotoxicity against human A2780 cells assessed as reduction in cell viability incubated fro 96 hrs by SRB assay; assay type: functional, cell-based; details: A2780, 96 h; procedure, shortened: as §1
A-375 = assay: Cytotoxicity against human A375 cells assessed as reduction in cell viability incubated fro 96 hrs by SRB assay; assay type: functional, cell-based; details: A-375, 96 h; procedure, shortened: as §1
Leishmania infantum [7] = assay: Antileishmanial activity against Leishmania infantum MHOM/BR/70/BH46 intracellular amastigotes infected in canine DH82 cells assessed as as inhibition of cell growth incubated for 48 hrs by ELISA method; assay type: functional, organism-based; details: MHOM/BR/70/BH46, DH82, 48 h
Procedure, shortened: (§4)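 L. infantum BH46 intracellular amastigotes. Phase II testing at 0.1, 1.0, 10 and 100 μM. IC50 is the concentration inhibiting in vitro growth by 50%, taken from dose-response curves (log concentration vs inhibition) run in four replicates. Potassium antimonyl tartrate trihydrate served as positive control.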

[8] = Selectivity index, ratio of CC50 for human HepG2 cells to IC50 for antileishmanial activity against Leishmania infantum MHOM/BR/70/BH46 intracellular amastigotes infected in canine DH82 cells; assay type: toxicity, cell-based; details: read-out: Ratio CC50/IC50
Procedure, shortened: (§5)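 SI = CC50 in BGM or HepG2 cells (MTT) divided by the intracellular amastigote IC50.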

[9] = Cytotoxicity in dog DH82 cells assessed as reduction in cell viability incubated for 48 hrs by MTT assay; assay type: cell-based, Canis lupus familiaris
Procedure, shortened: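 DH82 canine macrophage viability was monitored microscopically and by MTT colorimetric assay. CC50 is the concentration cytotoxic to 50% of DH82 cells. Potassium antimonyl tartrate trihydrate was the positive control.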

[10] = Selectivity index, ratio of CC50 for African green monkey BGM cells to IC50 for antileishmanial activity against Leishmania infantum MHOM/BR/70/BH46 intracellular amastigotes infected in canine DH82 cells; assay type: toxicity, cell-based; details: read-out: Ratio CC50/IC50; procedure, shortened: as §5
[11] = Cytotoxicity in African green monkey BGM cells assessed as reduction in cell viability incubated for 48 hrs by MTT assay; assay type: cell-based; details: chlorocebus aethiops; procedure, shortened: as §2
[12] = Ratio of selectivity index of test compound to hederagenin by measuring ratio of CC50 for dog DH82 cells to IC50 for antileishmanial activity against Leishmania infantum MHOM/BR/70/BH46 intracellular amastigotes infected in canine DH82 cells; assay type: toxicity, cell-based
FaDu = assay: Cytotoxicity against human FADU cells assessed as reduction in cell viability incubated fro 96 hrs by SRB assay; assay type: functional, cell-based
MCF7 = assay: Cytotoxicity against human MCF7 cells; assay type: functional, cell-based
A2780 [13] = assay: Cytotoxicity against human A2780 cells; assay type: functional, cell-based
8505C = assay: Cytotoxicity against human 8505C cells; assay type: functional, cell-based
518A2 = assay: Cytotoxicity against human 518A2 cells; assay type: functional, cell-based
A549 = assay: Cytotoxicity against human A549 cells; assay type: functional, cell-based
Leishmania infantum [14] = assay: Antiparasitic activity against Leishmania infantum; assay type: functional, organism-based
HT-29 [15] = assay: Cytotoxicity against human HT-29 cells; assay type: functional, cell-based
[16] = Selectivity index, ratio of CC50 for dog DH82 cells to IC50 for Leishmania infantum MHOM/BR/70/BH46 intracellular amastigotes infected in canine DH82 cells; assay type: toxicity, cell-based; procedure, shortened: as §3
Leishmania infantum [17] = assay: Antileishmanial activity against Leishmania infantum MHOM/BR/70/BH46 intracellular amastigotes infected in canine DH82 cells assessed as as inhibition of cell growth; assay type: functional, organism-based; details: MHOM/BR/70/BH46, DH82; procedure, shortened: as §4
HT-29 [18] = assay: Induction of cell morphology changes in human HT-29 cells at 15 uM incubated for 24 hrs by AO/PI staining based fluorescence microscopy; assay type: functional
Procedure, shortened: (§6)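 HT29 cells were treated for 24 h, then stained with acridine orange and propidium iodide. Morphology and membrane permeability were assessed by fluorescence microscopy against an untreated control.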

HT-29 [19] = assay: Induction of cell membrane permeability changes in human HT-29 cells at 15 uM incubated for 24 hrs by AO/PI staining based fluorescence microscopy; assay type: functional; procedure, shortened: as §6

SMILES	EC50 (SW-1736)	inhibition of growth at 1000 µM (Leishmania infantum [2])	CC50 at 48 h [3]	EC50 (HT-29 [4])	selectivity ratio [5]	EC50 (A2780 [6])	EC50 (A-375)	IC50 (Leishmania infantum [7])	selectivity ratio [8]	CC50 at 48 h [9]	selectivity ratio [10]	CC50 at 48 h [11]	EC50 (FaDu)	EC50 (MCF7)	EC50 (A2780 [13])	EC50 (8505C)	EC50 (518A2)	EC50 (A549)	EC50 (HT-29 [15])	other results
Cc1ccc(C(=O)Cn2cc(COC[C@@]3(C)[C@@H]4CC[C@]5(C)[C@H](CC=C6[C@@H]7CC(C)(C)CC[C@]7(C(=O)OCc7cn(CC(=O)c8ccc(C)cc8)nn7)CC[C@]65C)[C@@]4(C)CC[C@@H]3O)nn2)cc1	> 30 µM	63.7%	> 1000 µM	> 30 µM	> 135	> 30 µM	> 30 µM	7.4 µM	> 135	> 1000 µM	> 135	> 1000 µM	> 30 µM	–	–	–	–	–	–	Ratio [1]: 10; Ratio [12]: 14
CC1(C)CC[C@]2(C(=O)OCc3cn(Cc4cccc(Br)c4)nn3)CC[C@]3(C)C(=CC[C@@H]4[C@@]5(C)CC[C@H](O)[C@@](C)(CO)[C@@H]5CC[C@]43C)[C@@H]2C1	–	–	–	–	–	–	–	–	–	–	–	–	–	3 to 4.1 µM	3 to 4.1 µM	3 to 4.1 µM	3 to 4.1 µM	3 to 4.1 µM	3 to 4.1 µM	IC50 (Leishmania infantum [14]): 32 to 34 µM
CC1(C)CC[C@]2(C(=O)OCc3cn(Cc4ccccc4F)nn3)CC[C@]3(C)C(=CC[C@@H]4[C@@]5(C)CC[C@H](O)[C@@](C)(COCc6cn(Cc7ccccc7F)nn6)[C@@H]5CC[C@]43C)[C@@H]2C1	> 30 µM	65%	> 1000 µM	16.3 µM	> 178	21.6 µM	28.5 µM	5.6 µM	> 178	> 1000 µM	> 178	> 1000 µM	> 30 µM	–	–	–	–	–	–	Ratio [1]: 1780; selectivity ratio [16]: > 178; IC50 (Leishmania infantum [17]): 5.6 µM; Ratio [12]: 8
CC1(C)CC[C@]2(C(=O)OCc3cn(CC(=O)c4ccc(C#N)cc4)nn3)CC[C@]3(C)C(=CC[C@@H]4[C@@]5(C)CC[C@H](O)[C@@](C)(COCc6cn(CC(=O)c7ccc(C#N)cc7)nn6)[C@@H]5CC[C@]43C)[C@@H]2C1	11.9 µM	8.8%	–	7.4 µM	–	11.2 µM	10.6 µM	–	–	–	–	–	12.1 µM	–	–	–	–	–	–	Activity (HT-29 [18]): inactive; Activity (HT-29 [19]): inactive
CC1(C)CC[C@]2(C(=O)OCc3cn(Cc4cccc([N+](=O)[O-])c4)nn3)CC[C@]3(C)C(=CC[C@@H]4[C@@]5(C)CC[C@H](O)[C@@](C)(CO)[C@@H]5CC[C@]43C)[C@@H]2C1	–	–	–	–	–	–	–	–	–	–	–	–	–	3 to 4.1 µM	3 to 4.1 µM	3 to 4.1 µM	3 to 4.1 µM	3 to 4.1 µM	3 to 4.1 µM	–
CC1(C)CC[C@]2(C(=O)OCc3cn(Cc4ccc([N+](=O)[O-])cc4)nn3)CC[C@]3(C)C(=CC[C@@H]4[C@@]5(C)CC[C@H](O)[C@@](C)(COCc6cn(Cc7ccc([N+](=O)[O-])cc7)nn6)[C@@H]5CC[C@]43C)[C@@H]2C1	> 30 µM	58.6%	> 1000 µM	> 30 µM	> 38	> 30 µM	> 30 µM	25.9 µM	> 38	> 1000 µM	> 38	> 1000 µM	> 30 µM	–	–	–	–	–	–	–
CC1(C)CC[C@]2(C(=O)OCc3cn(Cc4cccc(Cl)c4)nn3)CC[C@]3(C)C(=CC[C@@H]4[C@@]5(C)CC[C@H](O)[C@@](C)(CO)[C@@H]5CC[C@]43C)[C@@H]2C1	–	–	–	–	–	–	–	–	–	–	–	–	–	3 to 4.1 µM	3 to 4.1 µM	3 to 4.1 µM	3 to 4.1 µM	3 to 4.1 µM	3 to 4.1 µM	–
